From ChEMBL document CHEMBL3352499, “One pot three components microwave assisted and conventional synthesis of new 3-(4-chloro-2-hydroxyphenyl)-2-(substituted) thiazolidin-4-one as antimicrobial agents” (Bioorg Med Chem Lett, 2014)
Converted amounts (≈) assume the structure as drawn.

Tests used:
[1] = test system: Aspergillus flavus; assay: Antimicrobial activity against Aspergillus flavus NCIM-539 after 20 hrs by two fold serial macrodilution technique; type: functional; conditions: NCIM-539, 20 h
[2] = test system: Salmonella typhimurium; assay: Antimicrobial activity against […] after 20 hrs by two fold serial macrodilution technique; type: functional, Salmonella enterica subsp. enterica serovar Typhimurium; conditions: Salmonella enterica
Procedure, shortened: (§1)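 Serial macrodilution in 96-well microtiter plates. Compounds were dissolved in saline (0.8% NaCl) containing 5% DMSO, and strains were incubated with a range of concentrations for 20 h at 37 °C on a rotary shaker (160 rpm). MIC was the lowest concentration without growth. Runs were in triplicate, with the mean taken. The negative control was 5% DMSO.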

[3] = test system: Staphylococcus aureus; assay: Bactericidal activity against Staphylococcus aureus NCIM-2901 after 72 hrs by two fold serial macrodilution technique; type: functional; conditions: NCIM-2901, 72 h
Procedure, shortened: (§2)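 Serial subcultivation followed 72 h of exposure to compounds dissolved in saline containing 5% DMSO. MBC/MFC was the lowest concentration with no visible growth, taken as 99.5% killing of the original inoculum. Runs were in triplicate, with the mean reading used.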

[4] = test system: Aspergillus niger; assay: Antimicrobial activity against Aspergillus niger NCIM-1196 after 20 hrs by two fold serial macrodilution technique; type: functional; conditions: NCIM-1196, 20 h
[5] = test system: Escherichia coli; assay: Antimicrobial activity against Escherichia coli NCIM-2256 after 20 hrs by two fold serial macrodilution technique; type: functional; conditions: NCIM-2256, 20 h; procedure, shortened: as §1
[6] = test system: Candida albicans; assay: Antimicrobial activity against Candida albicans NCIM-3471 after 20 hrs by two fold serial macrodilution technique; type: functional; conditions: NCIM-3471, 20 h
[7] = test system: Salmonella typhimurium; assay: Bactericidal activity against […] after 72 hrs by two fold serial macrodilution technique; type: functional, Salmonella enterica subsp. enterica serovar Typhimurium; conditions: Salmonella enterica; procedure, shortened: as §2
[8] = test system: Staphylococcus aureus; assay: Antimicrobial activity against Staphylococcus aureus NCIM-2901 after 20 hrs by two fold serial macrodilution technique; type: functional; conditions: NCIM-2901, 20 h; procedure, shortened: as §1
[9] = test system: Cryptococcus neoformans; assay: Fungicidal activity against Cryptococcus neoformans NCIM-3378 after 48 to 72 hrs by two fold serial macrodilution technique; type: functional; procedure, shortened: as §2
[10] = test system: Bacillus subtilis; assay: Antimicrobial activity against Bacillus subtilis NCIM-2063 after 20 hrs by two fold serial macrodilution technique; type: functional; conditions: NCIM-2063, 20 h; procedure, shortened: as §1
[11] = test system: HeLa; assay: Cytotoxicity against human HeLa cells by SRB method; type: cell-based
Procedure, shortened: (§3)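 SRB colorimetric growth assay. IC50, in µM, was the concentration inhibiting cell growth by 50% relative to untreated control cells. Runs were in triplicate in three independent experiments, with means reported. The positive control was doxorubicin.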

[12] = test system: Aspergillus flavus; assay: Fungicidal activity against Aspergillus flavus NCIM-539 after 48 to 72 hrs by two fold serial macrodilution technique; type: functional; procedure, shortened: as §2
[13] = test system: Bacillus subtilis; assay: Bactericidal activity against Bacillus subtilis NCIM-2063 after 72 hrs by two fold serial macrodilution technique; type: functional; conditions: NCIM-2063, 72 h; procedure, shortened: as §2
[14] = test system: MCF7; assay: Cytotoxicity against human MCF7 cells by SRB method; type: cell-based; procedure, shortened: as §3
[15] = test system: Aspergillus niger; assay: Fungicidal activity against Aspergillus niger NCIM-1196 after 48 to 72 hrs by two fold serial macrodilution technique; type: functional; procedure, shortened: as §2
[16] = test system: Cryptococcus neoformans; assay: Antimicrobial activity against Cryptococcus neoformans NCIM-3378 after 20 hrs by two fold serial macrodilution technique; type: functional; conditions: NCIM-3378, 20 h
[17] = test system: Candida albicans; assay: Fungicidal activity against Candida albicans NCIM-3471 after 48 to 72 hrs by two fold serial macrodilution technique; type: functional; procedure, shortened: as §2
[18] = test system: Escherichia coli; assay: Bactericidal activity against Escherichia coli NCIM-2256 after 72 hrs by two fold serial macrodilution technique; type: functional; conditions: NCIM-2256, 72 h; procedure, shortened: as §2

O=C1CSC(c2ccccc2)N1c1ccc(Cl)cc1O (configuration not stated)
MIC [1]: 80 mg/L (≈ 262 µM)
MIC [2]: 55 mg/L (≈ 180 µM)
MBC [3]: 40 mg/L (≈ 131 µM)
MIC [4]: 90 mg/L (≈ 294 µM)
MIC [5]: 65 mg/L (≈ 213 µM)
MIC [6]: 60 mg/L (≈ 196 µM)
MBC [7]: 120 mg/L (≈ 392 µM)
MIC [8]: 25 mg/L (≈ 81.8 µM)
MFC [9]: 125 mg/L (≈ 409 µM)
MIC [10]: 60 mg/L (≈ 196 µM)
IC50 [11]: 63.7 µM
MFC [12]: 115 mg/L (≈ 376 µM)
MBC [13]: 85 mg/L (≈ 278 µM)
IC50 [14]: 56.8 µM
MFC [15]: 120 mg/L (≈ 392 µM)
MIC [16]: 70 mg/L (≈ 229 µM)
MFC [17]: 115 mg/L (≈ 376 µM)
MBC [18]: 125 mg/L (≈ 409 µM)

O=C1CSC(c2ccc([N+](=O)[O-])cc2)N1c1ccc(Cl)cc1O (configuration not stated)
MIC [1]: 75 mg/L (≈ 214 µM)
MIC [2]: 80 mg/L (≈ 228 µM)
MBC [3]: 140 mg/L (≈ 399 µM)
MIC [4]: 100 mg/L (≈ 285 µM)
MIC [5]: 90 mg/L (≈ 257 µM)
MIC [6]: 95 mg/L (≈ 271 µM)
MBC [7]: 135 mg/L (≈ 385 µM)
MIC [8]: 85 mg/L (≈ 242 µM)
MFC [9]: 135 mg/L (≈ 385 µM)
MIC [10]: 100 mg/L (≈ 285 µM)
IC50 [11]: 52.2 µM
MFC [12]: 135 mg/L (≈ 385 µM)
MBC [13]: 140 mg/L (≈ 399 µM)
IC50 [14]: 41 µM
MFC [15]: 160 mg/L (≈ 456 µM)
MIC [16]: 90 mg/L (≈ 257 µM)
MFC [17]: 155 mg/L (≈ 442 µM)
MBC [18]: 155 mg/L (≈ 442 µM)

O=C1CSC(c2ccc(Cl)cc2Cl)N1c1ccc(Cl)cc1O (configuration not stated)
MIC [1]: 85 mg/L (≈ 227 µM)
MIC [2]: 75 mg/L (≈ 200 µM)
MBC [3]: 160 mg/L (≈ 427 µM)
MIC [4]: 70 mg/L (≈ 187 µM)
MIC [5]: 70 mg/L (≈ 187 µM)
MIC [6]: 90 mg/L (≈ 240 µM)
MBC [7]: 155 mg/L (≈ 414 µM)
MIC [8]: 90 mg/L (≈ 240 µM)
MFC [9]: 150 mg/L (≈ 400 µM)
MIC [10]: 80 mg/L (≈ 214 µM)
IC50 [11]: 49.5 µM
MFC [12]: 140 mg/L (≈ 374 µM)
MBC [13]: 160 mg/L (≈ 427 µM)
IC50 [14]: 48.4 µM
MFC [15]: 145 mg/L (≈ 387 µM)
MIC [16]: 100 mg/L (≈ 267 µM)
MFC [17]: 160 mg/L (≈ 427 µM)
MBC [18]: 150 mg/L (≈ 400 µM)

O=C1CSC(c2ccc(Cl)cc2)N1c1ccc(Cl)cc1O (configuration not stated)
MIC [1]: 90 mg/L (≈ 265 µM)
MIC [2]: 65 mg/L (≈ 191 µM)
MBC [3]: 45 mg/L (≈ 132 µM)
MIC [4]: 65 mg/L (≈ 191 µM)
MIC [5]: 50 mg/L (≈ 147 µM)
MIC [6]: 70 mg/L (≈ 206 µM)
MBC [7]: 155 mg/L (≈ 456 µM)
MIC [8]: 20 mg/L (≈ 58.8 µM)
MFC [9]: 160 mg/L (≈ 470 µM)
MIC [10]: 25 mg/L (≈ 73.5 µM)
IC50 [11]: 64.4 µM
MFC [12]: 155 mg/L (≈ 456 µM)
MBC [13]: 45 mg/L (≈ 132 µM)
IC50 [14]: 56.2 µM
MFC [15]: 165 mg/L (≈ 485 µM)
MIC [16]: 95 mg/L (≈ 279 µM)
MFC [17]: 160 mg/L (≈ 470 µM)
MBC [18]: 165 mg/L (≈ 485 µM)
